Measured values reported in ChEMBL document CHEMBL1122231, “Synthesis, benzodiazepine receptor binding, and anticonvulsant activity of 2,3-dihydro-3-oxo-5H-pyrido[3,4-b][1,4]benzothiazine-4-carbonitriles” (J Med Chem, 1983).
pIC50: −log10 of the molar value.

Assays:
[1] = test system: Mus musculus; experiment: Inhibition of pentylenetetrazole (PTZ) induced convulsions in mice at 64 mg/kg after 60 min; 0/10; type: functional
[2] = target: GABA-A receptor; anion channel; experiment: Inhibition of binding of tritiated 3[H]diazepam radioligand to rat brain homogenates; type: tissue-based
Outline: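 Rat brain membranes incubated with [3H]diazepam (final 4 μM) and six to eight concentrations of test drug, 30 °C for 10 min, then 4 °C for 20 min. Reactions were stopped by vacuum filtration through glass-fiber filters. Nonspecific binding was defined with 4 μM unlabeled diazepam. IC50 is the concentration giving 50% inhibition of [3H]diazepam binding to membranes.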

[3] = test system: Mus musculus; experiment: Inhibition of pentylenetetrazole (PTZ) induced convulsions in mice at 4 mg/kg after 30 min; 0/10; type: functional
[4] = test system: Mus musculus; experiment: Inhibition of pentylenetetrazole (PTZ) induced convulsions in mice at 64 mg/kg after 30 min; 0/10; type: functional
[5] = test system: Mus musculus; experiment: Inhibition of pentylenetetrazole (PTZ) induced convulsions in mice at 64 mg/kg after 30 min; 5/10; type: functional
[6] = test system: Mus musculus; experiment: Inhibition of pentylenetetrazole (PTZ) induced convulsions in mice at 64 mg/kg after 30 min; 1/10; type: functional
[7] = test system: Mus musculus; experiment: Inhibition of pentylenetetrazole (PTZ) induced convulsions in mice at 100 mg/kg after 60 min; 2/10; type: functional
[8] = test system: Mus musculus; experiment: Inhibition of pentylenetetrazole (PTZ) induced convulsions in mice at 4 mg/kg after 30 min; type: functional; details: 0.5 h
[9] = test system: Mus musculus; experiment: Minimum effective dose after intraperitoneal administration; type: functional; details: ip, read-out: MED
[10] = test system: Mus musculus; experiment: Inhibition of pentylenetetrazole (PTZ) induced convulsions in mice at 10 mg/kg after 60 min; 0/10; type: functional
[11] = test system: Mus musculus; experiment: Inhibition of pentylenetetrazole (PTZ) induced convulsions in mice at 64 mg/kg after 30 min; 4/10; type: functional
[12] = test system: Mus musculus; experiment: Inhibition of pentylenetetrazole (PTZ) induced convulsions in mice at 64 mg/kg after 60 min; 1/10; type: functional
[13] = test system: Mus musculus; experiment: Inhibition of pentylenetetrazole (PTZ) induced convulsions in mice at 100 mg/kg after 60 min; 8/10; type: functional
[14] = test system: Mus musculus; experiment: Inhibition of pentylenetetrazole (PTZ) induced convulsions in mice at 10 mg/kg after 60 min; type: functional; details: 1 h
[15] = test system: Mus musculus; experiment: Inhibition of pentylenetetrazole (PTZ) induced convulsions in mice at 10 mg/kg after 60 min; 3/10; type: functional
[16] = test system: Mus musculus; experiment: Inhibition of pentylenetetrazole (PTZ) induced convulsions in mice at 4 mg/kg after 30 min; 1/10; type: functional
[17] = test system: Mus musculus; experiment: Inhibition of pentylenetetrazole (PTZ) induced convulsions in mice at 64 mg/kg after 30 min; 2/10; type: functional
[18] = test system: Mus musculus; experiment: Inhibition of pentylenetetrazole (PTZ) induced convulsions in mice at 64 mg/kg after 60 min; 2/10; type: functional
[19] = test system: Mus musculus; experiment: Inhibition of pentylenetetrazole (PTZ) induced convulsions in mice at 64 mg/kg after 60 min; 7/10; type: functional
[20] = test system: Mus musculus; experiment: Inhibition of pentylenetetrazole (PTZ) induced convulsions in mice at 4 mg/kg after 30 min; 2/10; type: functional
[21] = test system: Mus musculus; experiment: Inhibition of pentylenetetrazole (PTZ) induced convulsions in mice at 10 mg/kg after 60 min; 1/10; type: functional
[22] = test system: Mus musculus; experiment: Inhibition of pentylenetetrazole (PTZ) induced convulsions in mice at 64 mg/kg after 60 min; 10/10; type: functional
[23] = test system: Mus musculus; experiment: Inhibition of pentylenetetrazole (PTZ) induced convulsions in mice at 100 mg/kg after 60 min; 6/10; type: functional

## CN1c2ccccc2Sc2cnc(O)c(C#N)c21
[1]
  No. of mice protected: 0
[2]
  pIC50: 6.50
[3]
  No. of mice protected: 0
[4]
  No. of mice protected: 0

## CN1c2ccccc2Sc2cn(C)c(=O)c(C#N)c21
[2]
  pIC50: 4.00
[5]
  No. of mice protected: 5
[3]
  No. of mice protected: 0

## Cn1cc2c(c(C#N)c1=O)Nc1ccccc1S2
[2]
  pIC50: 4.77
[3]
  No. of mice protected: 0
[6]
  No. of mice protected: 1
[7]
  No. of mice protected: 2

## N#Cc1c(O)ncc2c1Nc1ccccc1S2
[8]
  ED50: 62 mg/kg
[2]
  pIC50: 6.35
[9]
  minimal effective dose: 60 mg/kg
[10]
  No. of mice protected: 0
[3]
  No. of mice protected: 0
[11]
  No. of mice protected: 4
[12]
  No. of mice protected: 1

## Cc1nc(O)c(C#N)c2c1Sc1ccccc1N2
[2]
  pIC50: 5.77
[3]
  No. of mice protected: 0
[6]
  No. of mice protected: 1
[7]
  No. of mice protected: 2

## N#Cc1c(O)ncc2c1Nc1ccccc1[S+]2[O-] (stereo unspecified)
[2]
  pIC50: 5.37
[13]
  No. of mice protected: 8
[14]
  ED50: 41 mg/kg
[15]
  No. of mice protected: 3

## N#Cc1c(O)ncc2c1Nc1cc(Cl)ccc1S2(=O)=O
[16]
  No. of mice protected: 1
[17]
  No. of mice protected: 2
[2]
  pIC50: 5.12

## N#Cc1c(O)ncc2c1Nc1ccccc1S2(=O)=O
[16]
  No. of mice protected: 1
[17]
  No. of mice protected: 2
[2]
  pIC50: 4.96
[18]
  No. of mice protected: 2

## N#Cc1c(O)ncc2c1Nc1ccc(N)cc1S2
[2]
  pIC50: 6.04
[5]
  No. of mice protected: 5
[19]
  No. of mice protected: 7
[20]
  No. of mice protected: 2

## N#Cc1c(O)ncc2c1Nc1ccc([N+](=O)[O-])cc1S2
[2]
  pIC50: 6.10
[3]
  No. of mice protected: 0
[7]
  No. of mice protected: 2
[21]
  No. of mice protected: 1

## N#Cc1c(O)ncc2c1Nc1ccc(Cl)cc1S2(=O)=O
[16]
  No. of mice protected: 1
[2]
  pIC50: 6.20
[5]
  No. of mice protected: 5

## N#Cc1c(O)ncc2c1Nc1ccc(Cl)cc1S2
[2]
  pIC50: 6.49
[7]
  No. of mice protected: 2

## N#Cc1c(O)ncc2c1Nc1ccc(Br)cc1S2
[2]
  pIC50: 5.10
[10]
  No. of mice protected: 0
[5]
  No. of mice protected: 5
[3]
  No. of mice protected: 0
[7]
  No. of mice protected: 2

## N#Cc1c(O)ncc2c1Nc1cc(Cl)ccc1S2
[8]
  ED50: 26 mg/kg
[2]
  pIC50: 6.40
[22]
  No. of mice protected: 10
[14]
  ED50: 32 mg/kg
[21]
  No. of mice protected: 1

## N#Cc1c(O)ncc2c1Nc1cc(Cl)ccc1[S+]2[O-] (stereo unspecified)
[17]
  No. of mice protected: 2
[2]
  pIC50: 4.46
[10]
  No. of mice protected: 0
[3]
  No. of mice protected: 0
[23]
  No. of mice protected: 6

## COc1cc2c(cc1OC)Sc1cnc(O)c(C#N)c1N2
[2]
  pIC50: 4.00
[18]
  No. of mice protected: 2
[21]
  No. of mice protected: 1

## CNC1=Nc2ccc(Cl)cc2C(c2ccccc2)=[N+]([O-])C1 [CHLORDIAZEPOXIDE]
[8]
  ED50: 1.25 mg/kg
[2]
  pIC50: 6.35
